Source: article PMC3769431 (Structure (London, England : 1993), 2013)

Tests used:
p38α [1] = target: T1, p38α (Homo sapiens, UniProt Q16539); test: Small angle X-ray scattering, resting-state complex with unphosphorylated p38α; details: SAXS, GNOM
Method in brief: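 Unphosphorylated p38α was mixed 1:1 with PTPSL 331–655 or STEP 214–539 for 30 min on ice, then SEC-purified in 50 mM HEPES pH 6.8, 150 mM NaCl, 5 mM DTT. Samples were 0.4–4.0 mg/ml (PTPSL) or 1.0–4.0 mg/ml (STEP), filtered, flowed through a 1 mm capillary and exposed 30 s or 180 s at a synchrotron beamline. Dmax came from the P(r) function.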

p38α (unphosphorylated) [2] = target: p38α (unphosphorylated) (UniProt Q16539); test: ITC
p38α (unphosphorylated) [3] = target: p38α (unphosphorylated) (UniProt Q16539 1-360); test: ITC
p38α [4] = target: T1, p38α; test: Isothermal titration calorimetry; assay type: binding
p38α [5] = target: T1, p38α; test: NMR chemical shift perturbation, 2D [1H,15N] TROSY of [2H,15N]-p38α; assay type: binding; details: for number of p38α peaks with CSPs on complex formation / number of p38α peaks with line-widths broadened beyond detection / number of perturbed p38α peaks in fast exchange: free vs bound p38α, SEC-purified 1:1 complex, NMR buffer pH 6.8; for number of p38α peaks with CSPs on complex formation / number of p38α peaks with line-widths broadened beyond detection / number of perturbed p38α peaks in fast exchange / interaction with p38α by NMR (in words): 298 K; for interaction with p38α by NMR (in words): 2D [1H,15N] TROSY, 800 MHz, 50 mM HEPES pH 6.8, 150 mM NaCl, 5 mM dithiothreitol
p38α [6] = target: T1, p38α; details: 2011, cited from earlier work; for dephosphorylation of p38α (in words): in vitro phosphatase assays, ref Zhang et al.
[7] = ITC, 25 °C, 10 mM Tris pH 7.5, 150 mM NaCl, 0.1 mM EDTA, 0.5 mM TCEP

Sequence of p38α (unphosphorylated) (UniProt Q16539) (Q16539 whole entry): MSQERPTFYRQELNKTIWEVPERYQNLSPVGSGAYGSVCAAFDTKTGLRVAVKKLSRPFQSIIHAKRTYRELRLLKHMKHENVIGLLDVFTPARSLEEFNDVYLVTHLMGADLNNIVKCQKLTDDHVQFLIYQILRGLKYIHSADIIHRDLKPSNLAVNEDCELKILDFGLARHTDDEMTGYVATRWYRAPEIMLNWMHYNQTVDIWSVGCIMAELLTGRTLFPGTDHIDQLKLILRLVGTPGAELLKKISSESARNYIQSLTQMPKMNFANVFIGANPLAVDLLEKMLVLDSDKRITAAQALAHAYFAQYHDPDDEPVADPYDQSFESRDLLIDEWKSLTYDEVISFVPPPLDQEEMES
Sequence of p38α (unphosphorylated) (UniProt Q16539 1-360) (Q16539 whole entry): as above
T1 sequence (Q16539 whole entry): as above

Molecule: p38:PTPRR: 1:1 complex of unphosphorylated p38α with PTPSL 331–655
- Dmax (P(r) function calculation) (p38α [1]): 105 Å
- Rg (P(r) function calculation) (p38α [1]): 34.1 Å

Molecule: PSChimera (from UniProt Q15256 332-373)
- Kd (p38α (unphosphorylated) [2]): 309 nM
- dH (p38α (unphosphorylated) [2]): -27.2 kcal/mol

Molecule: STEP_(F274A/F281A) (domain or fragment)
- Kd (p38α (unphosphorylated) [2]): 1070 nM
- dH (p38α (unphosphorylated) [2]): -24.2 kcal/mol

Molecule: STEP (residues 214–539) (domain or fragment)
- Kd (p38α (unphosphorylated) [2]): 577 nM
- dH (p38α (unphosphorylated) [2]): -28.8 kcal/mol

Molecule: STEP_(M285A/I307A) (domain or fragment)
- Kd (p38α (unphosphorylated) [2]): 592 nM
- dH (p38α (unphosphorylated) [2]): -27.6 kcal/mol

B1: STEP_(F281A/I307A) (domain or fragment)
chain: GLQERRGSNVSLTLDMCTPGCNEEGFGYLMSPREESAREYLLSASRVLQAEELHEKALDPFLLQAEFAEIPMNFVDPKEYDIPGLVRKNRYKTALPNPHSRVCLTSPDPDDPLSSYINANYIRGYGGEEKVYIATQGPIVSTVADFWRMVWQEHTPIIVMITNIEEMNEKCTEYWPEEQVAYDGVEITVQKVIHTEDYRLRLISLKSGTEERGLKHYWFTSWPDQKTPDRAPPLLHLVREVEEAAQQEGPHCAPIIVHCSAGIGRTGCFIATSICCQQLRQEGVVDILKTTCQLRQDRGGMIQTCEQYQFVHHVMSLYEKQLSHQS
- Kd (p38α (unphosphorylated) [3]): 1060 ± 36 nM
- dH (p38α (unphosphorylated) [3]): -34.3 ± 1.1 kcal/mol

B2: STEP: STEP (residues 214–539) (protein, UniProt P54829 214-539, looked up, fragment)
chain: TPVFDCVMDIKPEADPTSLTVKSMGLQERRGSNVSLTLDMCTPGCNEEGFGYLMSPREESAREYLLSASRVLQAEELHEKALDPFLLQAEFFEIPMNFVDPKEYDIPGLVRKNRYKTILPNPHSRVCLTSPDPDDPLSSYINANYIRGYGGEEKVYIATQGPIVSTVADFWRMVWQEHTPIIVMITNIEEMNEKCTEYWPEEQVAYDGVEITVQKVIHTEDYRLRLISLKSGTEERGLKHYWFTSWPDQKTPDRAPPLLHLVREVEEAAQQEGPHCAPIIVHCSAGIGRTGCFIATSICCQQLRQEGVVDILKTTCQLRQDRGGMI
- Kd (p38α [4]; [7]): 577 ± 71 nM
- TΔS (p38α [4]; [7]): -20.3 ± 2.0 kcal/mol
- ΔG (p38α [4]; [7]): -8.5 ± 0.1 kcal/mol
- ΔH (p38α [4]; [7]): -28.8 ± 2.0 kcal/mol
- times tighter binding to p38α than STEPKIM (p38α [4]; ITC, relative to STEPKIM): ~ 6 times
- additional or larger CSPs (residues) than with the corresponding KIM peptide (p38α [5]; comparison with p38α:STEPKIM or p38α:PTPSLKIM spectra): three
- number of p38α peaks with CSPs on complex formation (p38α [5]): 58 peaks
- number of p38α peaks with line-widths broadened beyond detection (p38α [5]): 18 peaks
- number of perturbed p38α peaks in fast exchange (p38α [5]): 40 peaks
- kcat for dephosphorylation of p38α, fold lower than for PTPSL or HePTP (p38α [6]; compared with PTPSL or HePTP, ref Balasu et al., 2009, Zhang et al.): ~ 20 fold
- dephosphorylation of p38α (in words) (p38α [6]): significantly less efficient than PTPSL and HePTP at dephosphorylating p38α

B3: HePTP: KIM-PTP HePTP (PTPN7, LC-PTP) (protein, UniProt P35236 1-360, looked up)
Tyrosine-protein phosphatase …: MVQAHGGRSRAQPLTLSLGAAMTQPPPEKTPAKKHVRLQERRGSNVALMLDVRSLGAVEPICSVNTPREVTLHFLRTAGHPLTRWALQRQPPSPKQLEEEFLKIPSNFVSPEDLDIPGHASKDRYKTILPNPQSRVCLGRAQSQEDGDYINANYIRGYDGKEKVYIATQGPMPNTVSDFWEMVWQEEVSLIVMLTQLREGKEKCVHYWPTEEETYGPFQIRIQDMKECPEYTVRQLTIQYQEERRSVKHILFSAWPDHQTPESAGPLLRLVAEVEESPETAAHPGPIVVHCSAGIGRTGCFIATRIGCQQLKARGEVDILGIVCQLRLDRGGMIQTAEQYQFLHHTLALYAGQLPEEPSP
- dephosphorylation of p38α (in words) (p38α [6]): can both readily dephosphorylate p38α

B4: PTPSL (residues 332–655) (domain or fragment, UniProt Q15256 332-655, looked up)
chain: GLQERRGSNVSLTLDMSSLGNIEPFVSIPTPREKVAMEYLQSASRILTRSQLRDVVASSHLLQSEFMEIPMNFVDPKEIDIPRHGTKNRYKTILPNPLSRVCLRPKNVTDSLSTYINANYIRGYSGKEKAFIATQGPMINTVDDFWQMVWQEDSPVIVMITKLKEKNEKCVLYWPEKRGIYGKVEVLVISVNECDNYTIRNLVLKQGSHTQHVKHYWYTSWPDHKTPDSAQPLLQLMLDVEEDRLASQGRGPVVVHCSAGIGRTGCFIATSIGCQQLKEEGVVDALSIVCQLRMDRGGMVQTSEQYEFVHHALCLYESRLSAET
- relative binding affinity for p38α (in words) (p38α [4]; ITC): the highest affinity interaction with p38α among the KIM-PTPs
- TΔS (p38α [4]; [7]): -21.4 ± 1.4 kcal/mol
- ΔG (p38α [4]; [7]): -8.8 ± 0.1 kcal/mol
- times tighter binding to p38α than PTPSLKIM (p38α [4]; ITC, relative to PTPSLKIM): ~ 7 times
- times tighter binding to p38α than HePTP (p38α [4]; relative to HePTP): ~6 times
- number of p38α peaks with CSPs on complex formation (p38α [5]): 41 peaks
- number of p38α peaks with line-widths broadened beyond detection (p38α [5]): 5 peaks
- number of perturbed p38α peaks in fast exchange (p38α [5]): 36 peaks
- dephosphorylation of p38α (in words) (p38α [6]): the most efficient p38α phosphatase of all tested
- Kd (p38α (unphosphorylated) [3]): 382 ± 65 nM
- dH (p38α (unphosphorylated) [3]): -30.2 ± 1.5 kcal/mol

B5: STEPCAT: STEPCAT (residues 244–539), catalytic domain (protein, UniProt P54829 244-539, looked up, fragment)
chain: GSNVSLTLDMCTPGCNEEGFGYLMSPREESAREYLLSASRVLQAEELHEKALDPFLLQAEFFEIPMNFVDPKEYDIPGLVRKNRYKTILPNPHSRVCLTSPDPDDPLSSYINANYIRGYGGEEKVYIATQGPIVSTVADFWRMVWQEHTPIIVMITNIEEMNEKCTEYWPEEQVAYDGVEITVQKVIHTEDYRLRLISLKSGTEERGLKHYWFTSWPDQKTPDRAPPLLHLVREVEEAAQQEGPHCAPIIVHCSAGIGRTGCFIATSICCQQLRQEGVVDILKTTCQLRQDRGGMI
modifications: catalytic domain
- interaction with p38α by NMR (in words) (p38α [5]): non-specific interactions throughout the p38α surface

B6: PTPSLCAT: PTPSLCAT (residues 361–655), catalytic domain (protein)
chain: TPREKVAMEYLQSASRILTRSQLRDVVASSHLLQSEFMEIPMNFVDPKEIDIPRHGTKNRYKTILPNPLSRVCLRPKNVTDSLSTYINANYIRGYSGKEKAFIATQGPMINTVDDFWQMVWQEDSPVIVMITKLKEKNEKCVLYWPEKRGIYGKVEVLVISVNECDNYTIRNLVLKQGSHTQHVKHYWYTSWPDHKTPDSAQPLLQLMLDVEEDRLASQGRGPVVVHCSAGIGRTGCFIATSIGCQQLKEEGVVDALSIVCQLRMDRGGMVQTSEQYEFVHHALCLYESRLSAET
- interaction with p38α by NMR (in words) (p38α [5]): no interactions between p38α and isolated PTPSLCAT were detected

Molecule: GLQERRGSNVSLTLDMSSLGNIEPFVSIPTPREKVAMEYLQS (peptide, UniProt Q15256 332-373, looked up) [PTPSL_(KIMKIS) (residues 332–373)]
- Kd (p38α (unphosphorylated) [3]): 1530 ± 23 nM
- dH (p38α (unphosphorylated) [3]): -38.8 ± 6.1 kcal/mol
